Bioassay records: PubChem, The Scripps Research Institute Molecular Screening Center
An excerpt weighted towards active compounds, which were near 1.2% of everything screened.
IDE cell inh: inhibits human insulin-degrading enzyme in HEK cells; FAbetaB cleavage, fluorescence polarization; P14735; inhibition, % at 5.59 µM; 320,000 tested, 0.41% active; AID 434962;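 active = percent inhibition above the average of all tested compounds plus 3 SD, set per screening campaign, cut at about 16% in these data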;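 also: IDE supplied by intact live HEK cells; FP after avidin binding of uncleaved biotin substrate so inhibition keeps polarization high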
ARFGAP1 inhibitor: rat ARFGAP1 inhibition. Q62848. Arfgap1-stimulated ARF1 GTP hydrolysis, GDP FP detection. inhibition, % at 16.5 µM. 360,000 tested, 0.26% active;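 active = inhibition above a per-plate limit, mean inhibition of low control wells plus 3 SD, cut at about 25% in these data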
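Material: rat Arfgap1 catalytic domain, aa 1-136; also added: human ARF1(Δ1-17)-GTP substrate; compound dosing: one concentration, 16.5 µM, DMSO 1.26%; incubation: GTP hydrolysis reaction 2 h at 25 °C; measured by: Tracer-displacement fluorescence polarization with EDTA stop, 620/688 nm; evaluation: % inhibition from polarization; repeats: one replicate per compound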
ASAP1 inh: ASAP1 ArfGAP inhibition | Q9ULH1 | AID 624377 | inhibition, % at 16.5 µM | ASAP1-stimulated ARF1 GTP hydrolysis, GDP FP detection | 360,000 tested, 0.19% active; in the data active = inhibition above about 25%
Target sequence (Q9ULH1 325-724 limits assumed): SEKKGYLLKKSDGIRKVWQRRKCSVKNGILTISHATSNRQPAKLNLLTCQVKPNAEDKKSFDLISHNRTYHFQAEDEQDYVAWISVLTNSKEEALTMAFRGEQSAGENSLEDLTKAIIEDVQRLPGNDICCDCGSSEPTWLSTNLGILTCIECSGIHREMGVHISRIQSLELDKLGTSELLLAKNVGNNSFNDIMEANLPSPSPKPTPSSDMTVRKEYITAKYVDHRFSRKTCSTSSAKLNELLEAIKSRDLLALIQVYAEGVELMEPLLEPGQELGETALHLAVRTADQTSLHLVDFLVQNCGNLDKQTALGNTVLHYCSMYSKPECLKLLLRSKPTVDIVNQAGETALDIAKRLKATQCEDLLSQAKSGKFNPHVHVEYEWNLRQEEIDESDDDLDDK
IDE cell activ: boosts human insulin-degrading enzyme activity in HEK cells; FAbeta-B cleavage, fluorescence polarization; 0% vehicle, 100% cell-free pure enzyme wells; activation, % at 5.96 µM; 340,000 tested, 0.073% active;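 active = activation above the mean of all tested compounds plus 3 SD, set per screening campaign, cut at about 17% in these data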
PREPL inh: human PREPL enzyme inhibition; inhibition, % at 5.96 µM; Q4J6C6; recombinant PREPL, fluorescence polarization activity-based probe; 320,000 tested, 0.68% active; in the data active = inhibition above about 43%
ARFGAP1 confirm: rat ARFGAP1 inhibition, confirmed; shares compounds with ARFGAP1 inhibitor; ARFGAP1-stimulated ARF1 GTP hydrolysis, GDP tracer FP; inhibition, % at 16.5 µM; 890 tested, 30% active; AID 651608;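 active = average inhibition over triplicates above the hit cutoff set in the earlier primary screen, cut at about 25% in these data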
Of the large screens only hits and unclear results are named; the others gave an inactive call (follow-up assays come after a bar, where shown).

O=C(COC(=O)c1ccccc1F)Nc1ccc(S(=O)(=O)N2CCOCC2)cc1	ARFGAP1 inhibitor 27 | ARFGAP1 confirm inactive
C#CCOCCOCCOCCNc1nc(N2CCN(C(=O)C([C@@H](C)O)n3cc([C@@H](N)CCCCN)nn3)CC2)nc(N2CCN(C(=O)[C@H](CCCCN)n3cc([C@@H](N)CC(N)=O)nn3)CC2)n1 (some centres not stated)	none
O=C(Nc1nc2ccc(SC(F)F)cc2s1)c1ccc(NS(=O)(=O)c2ccc(F)c(F)c2)cc1	ARFGAP1 inhibitor 26 | ARFGAP1 confirm 30
O=C1CCC(c2ccccc2)(c2ccccc2)CC1	ARFGAP1 inhibitor 28 | ARFGAP1 confirm inactive
COc1cc(C(O)c2nc(-c3cc4ccccc4o3)cs2)ccc1F (configuration not stated)	ARFGAP1 inhibitor 28 (no result: IDE cell inh, IDE cell activ, PREPL inh) | ARFGAP1 confirm inactive
CCCCC1=CC2=CC(=O)C(C)(OC(=O)c3ccco3)C(=O)C2=CO1 (configuration not stated)	none (no result: ARFGAP1 inhibitor, ASAP1 inh, IDE cell activ)
Cn1c(C(=O)NCC2CCCO2)cc2c(=O)[nH]c3ccccc3c21 (configuration not stated)	ARFGAP1 inhibitor 25 | ARFGAP1 confirm inactive
O=C(CNC(=O)C12CC3CC(CC(C3)C1)C2)N1CCN(S(=O)(=O)/C=C/c2ccccc2)CC1	none
CN(CC(=O)Nc1ccc(F)cc1)C(=O)COC(=O)CN1C(=O)NC2(CCCC2)C1=O	none
CC(C)N(Cc1nc(-c2ccc(Cl)cc2)no1)Cc1nccn1C	ARFGAP1 inhibitor 25 | ARFGAP1 confirm inactive
Clc1cccc(CNc2nc(-c3cccnc3)nc3ccccc23)c1	ARFGAP1 inhibitor 32 (no result: IDE cell inh, PREPL inh) | ARFGAP1 confirm 27
COc1ccc(-n2c(=O)c3c4c(sc3n3cnnc23)CC(C)CC4)cc1 (configuration not stated)	ARFGAP1 inhibitor 27 | ARFGAP1 confirm 62
O=C1CC2(CCN(C(=O)C3CC(=O)N(c4ccc(F)cc4)C3)CC2)Oc2ccccc21 (configuration not stated)	none
Nc1nc(/C=C/c2cccnc2)nc(-c2ccccc2O)n1	ARFGAP1 inhibitor 37 | ARFGAP1 confirm 25
O=C(Nc1ccccc1Cl)C1CCN(S(=O)(=O)c2cccc3nonc23)CC1	none
COc1ccc2cc(C(=O)Nc3ccc(S(N)(=O)=O)cc3)sc(=O)c2c1OC	ARFGAP1 inhibitor 25 | ARFGAP1 confirm inactive
Cc1onc(-c2ccccc2Cl)c1C(=O)NNC(=O)c1ccccc1F	none
COc1ccc(NC(=O)CSc2ccc3c4c(cccc24)C(=O)c2ccccc2-3)cc1	none
NC(Cc1ccccc1)c1csc(Nc2ccc(C(=O)NCCCO)cn2)n1 (configuration not stated)	none (no result: IDE cell inh, IDE cell activ, PREPL inh)
Cc1cccc(-c2nnn3c2nc(NCCc2ccc(S(N)(=O)=O)cc2)c2ccccc23)c1	none
CCc1ccc(NC(=O)CSc2nnc(CNC(=O)c3ccco3)o2)cc1	none
COc1cc(/C=C2\SC(N)=NC2=O)ccc1OCC(=O)Nc1ccc(C)cc1	ARFGAP1 inhibitor 45 | ARFGAP1 confirm 72
O=C(Nc1ccccc1N1CCCCC1)c1ccc(-c2ccc(Cl)cc2)o1	ARFGAP1 inhibitor 27 | ARFGAP1 confirm inactive
O=C(CNC(=O)c1ccccc1)OCCCOC(=O)CNC(=O)c1ccccc1	none
CN1C(=O)c2ccc(NC(=O)c3c(C(=O)O)cccc3[N+](=O)[O-])cc2C1=O	ARFGAP1 inhibitor 26 | ARFGAP1 confirm inactive
CCOC(=O)N1CCN(C(=O)C2CCC(CNS(=O)(=O)c3ccccc3)CC2)CC1 (configuration not stated)	none
C/C(=N\N=C(/N)SC1CC(=O)N(c2ccccc2)C1=O)c1cccs1 (configuration not stated)	none
O=C1NC[C@H](CCCCN2C[C@@H](Cc3ccccc3)N(CCC3CCCCC3)C(=O)C2=O)N(CCC2CCCCC2)C1=O	none (no result: IDE cell inh, IDE cell activ, PREPL inh)
CNC(=O)c1c(NC(=O)C2=COCCO2)sc2c1CCCC2	none
COc1ccc(C(=O)C2CCCN(C(=O)c3cc(C(C)C)no3)C2)cc1F (configuration not stated)	none
Cc1cc(C)c(S(=O)(=O)N(CC(=O)NCc2cccnc2)C2CCCCC2)c(C)c1	ARFGAP1 inhibitor 30 | ARFGAP1 confirm inactive
Cc1nn(Cc2ccc(C(=O)Nc3ccc(C(=O)OC(C)C)cc3)o2)c(C)c1Cl	ARFGAP1 inhibitor 26 | ARFGAP1 confirm 27
CC1(C(=O)Nc2cccc(C(F)(F)F)c2)Cc2c(-c3cccc(C(F)(F)F)c3)ccnc2O1 (configuration not stated)	ARFGAP1 inhibitor 34 (no result: IDE cell inh, IDE cell activ, PREPL inh) | ARFGAP1 confirm inactive
CC(C)c1ccc(CN2CCN(C(=O)CSc3nnnn3C3CC3)CC2)cc1	none
